Source: PubChem BioAssay (several laboratories)
MC4R ag barr: activates human MC4R beta-arrestin recruitment; P32245; U2OS MC4R beta-arrestin complementation, luminescence; percent of melanotan II response, DMSO zero; activation, % at 8.9 µM; actives 0.98% (n = 360,000); AID 540308;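 active = activation above a per-plate cutoff, the mean activation of sample wells on that plate plus 3 SD, cut at about 8% in these data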
Beta2AR agonist: agonists of human beta-2 adrenergic receptor inducing internalization | P07550 | Am2.2-beta2AR cells, FAP receptor internalization, flow cytometry | response, % (no concentration beside the values) | actives 0.43% (n = 340,000) | AID 504454;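 active = response above a set limit, near 3 SD of response in nonfluorescent compounds, cut at about 42% in these data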
TAAR1 agonist: agonists of human TAAR1; actives 0.99% (n = 360,000); activation, % at 3 µM; AID 624467; CHO RD-HGA16 TAAR1, Fluo-8 calcium fluorescence; vehicle wells 0%, saturating PEA agonist 100%; Q96RJ0;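 active = activation above the mean activation of all test compounds in the run plus 3 SD, cut at about 38% in these data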
Target sequence (Q96RJ0 whole entry, looked up): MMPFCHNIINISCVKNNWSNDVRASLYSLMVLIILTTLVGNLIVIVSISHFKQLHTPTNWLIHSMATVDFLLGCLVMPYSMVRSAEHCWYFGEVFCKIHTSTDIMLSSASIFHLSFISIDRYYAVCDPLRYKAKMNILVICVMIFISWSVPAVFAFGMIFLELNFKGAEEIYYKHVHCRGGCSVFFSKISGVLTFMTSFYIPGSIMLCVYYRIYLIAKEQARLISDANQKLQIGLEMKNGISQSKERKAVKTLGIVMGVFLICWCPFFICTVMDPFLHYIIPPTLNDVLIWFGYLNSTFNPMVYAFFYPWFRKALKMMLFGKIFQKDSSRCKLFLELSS
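Assay system – CHO-derived RD-HGA16 cells with stable Gα16 and human TAAR1 · Compound dosing – one-point dosing at 3 µM (nominal) · Incubation – 17-24 h seeding, 75 min 37 °C dye, 30 min RT · Measured by – kinetic Fluo-8 calcium fluorescence · Control set – DMSO vehicle as 0%, PEA at EC100 as 100% · Repeats – single well for each compound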
TAAR1 antagonist: human TAAR1 antagonism; inhibition, % at 3 µM; CHO RD-HGA16 TAAR1, Fluo-8 calcium fluorescence, antagonist; actives 1.5% (n = 360,000); Q96RJ0;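 active = inhibition above a per-plate cutoff, the mean inhibition of test compounds on that plate plus 3 SD, cut at about 49% in these data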;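 also: 0% = DMSO plus EC80 beta-PEA response and 100% = DMSO alone without agonist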
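Test system: hTAAR1-expressing CHO RD-HGA16 cells, Gα16-coupled; Probe or stimulus: EC80 β-phenethylamine stimulus; Compound dosing: single nominal final test compound concentration of 3 µM; Timing: 140 s kinetic read after compound, 140 s after agonist; Signal: Fluo-8 calcium-sensitive fluorescence; Measure: % inhibition of agonist calcium response; Controls: DMSO and EC80 PEA controls.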
MC4R antag cAMP: blocks human MC4R cAMP signaling | P32245 | MC4R-expressing cells, MTII-stimulated cAMP, LANCE TR-FRET | inhibition, % at 6.5 µM | actives 0.48% (n = 360,000) | AID 540295;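 active = inhibition above its plate's cutoff, the mean of tested wells on that plate plus 3 SD, cut at about 29% in these data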;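 also: 0% = Melanotan II alone and 100% = Melanotan II plus saturating MCL0020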
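Assay system: human MC4R-expressing U2OS cells; reagent: Melanotan II stimulation of cells; dosing: 6.5 µM single dose; timing: compound 30 min, challenge 1 h, detection 1 h; signal: TR-FRET cAMP assay; replicates: one well per compound, no replicates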
m5-HT2A agonist: mouse HTR2A agonism via beta-arrestin recruitment. activation, % at 7.6 µM. actives 0.66% (n = 360,000). AID 624169. CHO-K1 mHTR2A beta-arrestin complementation, luminescence; percent of 30 µM serotonin response. P35363;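 active = activation above a run cutoff, the mean activation of all tested compounds plus 3 SD, cut at about 14% in these data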;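 also: 0% = plate median of compound wells and 100% = 30 µM serotonin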
MC4R barr conf: human MC4R beta-arrestin agonism confirmation | shares compounds with MC4R ag barr | U2OS MC4R beta-arrestin recruitment, luminescence; scaled DMSO 0%, Melanotan II 100% | activation, % at 8.9 µM | actives 31% (n = 2,400);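 active = mean activation across replicates above the hit cutoff set in the earlier primary screen, cut at about 8% in these data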
MOR-DOR barr ag: counter-screen for MC4R agonists: agonists of mu-delta opioid heterodimer; actives 5.8% (n = 2,400); U2OS PathHunter beta-arrestin, beta-gal luminescence; percent of deltorphin B response, DMSO zero; activation, % at 9.2 µM; shares compounds with MC4R ag barr;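 active = mean activation across replicates exceeds the hit threshold derived in the earlier primary screen, cut at about 18% in these data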;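 also: 100% = deltorphin B at 0.9 µM final and 0% = DMSO alone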
Numbers without * were called inactive; · = not tested or not shown. In the library only some 4.3% were active in any assay of this set; here they are far more common.

SMILES | MC4R ag barr | Beta2AR agonist | TAAR1 agonist | TAAR1 antagonist | MC4R antag cAMP | m5-HT2A agonist | MC4R barr conf | MOR-DOR barr ag
O=c1[nH]c(/C=C/c2cccc3ccccc23)nc2ccccc12 | 16* | 0 | 1 | 17 | 1 | 4 | 2 | 2
COc1ccc(NC(=O)CN2CCc3ccccc3C2)cc1 | 0 | -2 | 4 | -3 | 10 | 2 | · | ·
Cc1ccc(C)c(OCc2ccc(C(=O)Nc3ccc([N+](=O)[O-])cn3)o2)c1 | 16* | 9 | -1 | 32 | 4 | 1 | -1 | 5
O=C(COc1cccc2ccccc12)N/N=C/C=C/c1ccccc1 | 9.7* | 2 | 9 | 15 | 3 | 6 | 4 | 6
O[C@H]1CN(CC2CCCCC2)[C@@H](c2ccc(Cl)cc2)C[C@@H]1n1cc(C2CC2)nn1 | 0 | · | 1 | 33 | 11 | -1 | · | ·
Cc1csc(=O)n1CC(=O)Nc1ccc(Cl)cc1F | -1 | -1 | 2 | -16 | 8 | -8 | · | ·
O=C(N=Nc1c(O)n(Cc2ccccc2)c2ccccc12)c1cc2ccccc2cc1O | 16* | 6 | 0 | 7 | -6 | 0 | 19* | 16
CC(=O)c1ccccc1NC(=O)c1cc(S(=O)(=O)N2CCOCC2)ccc1N1CCCC1 | -3 | -2 | 6 | 1 | 9 | -2 | · | ·
CC(=O)Nc1cc(-c2ccccc2N(C)C)cn2c(-c3cccc(C(F)(F)F)c3)cnc12 | 15* | · | 1 | 6 | -1 | 3 | 11* | 3
N#Cc1c(N)c(C#N)c(-c2ccc3c(c2)OCO3)c2c1CCCC2 | 10* | -3 | 8 | -17 | 5 | 2 | 2 | 4
CN1CCN(S(=O)(=O)c2cccc(C(=O)NCCOc3ccccc3F)c2)CC1 | -2 | -2 | 1 | 7 | 5 | 1 | · | ·
CCN(CC)c1ccc2cc(C(=O)NCc3ccc(F)cc3)c(=N)oc2c1 | 13* | -318 | 9 | -11 | 22 | 2 | 1 | 7
CCOCCc1nnc(NC(=O)CCS(=O)(=O)c2ccccc2)s1 | 0 | 2 | -3 | 0 | 9 | 5 | · | ·
COc1ccc(C(CNC(=O)c2cccc(S(=O)(=O)Nc3ccc(F)cc3)c2)N(C)C)cc1 (centres undefined) | -3 | 4 | 20 | -24 | 3 | -4 | · | ·
COc1ccc(-c2cc(NC=O)c3ncc(-c4ccc(C(C)=O)cc4)n3c2)cn1 | 17* | · | 9 | 53* | 3 | 0 | 16* | 4
CCOC(=O)N1CCC(N2C(=O)c3ccc(C(=O)NCc4ccc(F)cc4)cc3C2=O)CC1 | 0 | 0 | 2 | 12 | -1 | -5 | · | ·
C=C(C)c1ccc(C(C)(C)NC(=O)N(Cc2ccccc2)Cc2ccco2)cc1 | 17* | 2 | 13 | 31 | -1 | 5 | -3 | 4
O=C(NC1CCCCC1)C(c1cccs1)N(C(=O)C(F)(F)F)c1ccccc1 (centres undefined) | 27* | 7 | 1 | 2 | 4 | 3 | 5 | 7
CCOc1ccc(C(=O)OCC(=O)NC2CCCCCCC2)cc1 | 2 | -2 | 3 | -11 | 12 | -7 | · | ·
COc1cc(/C=C/C(=O)OCC(=O)NCCc2ccc(F)cc2)ccc1OC(F)F | 10* | -20 | 7 | 24 | 11 | 1 | 3 | 4
O=C(C[C@H]1C(=O)N(c2ccccc2)C[C@@H]1Cc1ccccc1)Nc1ccc(Br)cc1 | 14* | · | 1 | 16 | 10 | 5 | 1 | 4
Cc1nn(Cc2ccccc2)c(C)c1C(=O)NCCN1C(=O)S/C(=C\c2ccccc2)C1=O | 11* | -6 | 3 | 6 | 1 | 0 | 1 | 1
O=C(NCCc1ccc(Cl)cc1)c1cc(-c2ccccn2)nc2ccccc12 | 11* | 4 | 5 | 38 | 16 | -10 | 5 | 5
CC[C@@H]1CC2=C(C(=O)OC(C)(C)O2)[C@H](c2ccc(Cl)cc2)O1 | · | · | -1 | -7 | · | -4 | · | ·
COc1ccccc1N1CCN(C(=O)C2CCCN(c3ncnc4c3nc3n4CCCCC3)C2)CC1 (centres undefined) | 1 | 17 | 5 | -6 | 11 | 1 | · | ·
